MC4R antag cAMP: MC4R antagonists of cAMP signaling, primary screen, cell-based, TR-FRET, antagonist arm of biased-ligand search | MC4R-expressing cells, MTII-stimulated cAMP, LANCE TR-FRET | hit rate 0.48% among 360,000 | inhibition, % at 6.5 µM | Melanocortin receptor 4 (Homo sapiens), P32245;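 active = inhibition above its plate's cutoff, the mean of tested wells on that plate plus 3 SD, cut at about 29% in these data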;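 also: 0% = Melanotan II alone and 100% = Melanotan II plus saturating MCL0020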
Target sequence (P32245 whole entry, looked up): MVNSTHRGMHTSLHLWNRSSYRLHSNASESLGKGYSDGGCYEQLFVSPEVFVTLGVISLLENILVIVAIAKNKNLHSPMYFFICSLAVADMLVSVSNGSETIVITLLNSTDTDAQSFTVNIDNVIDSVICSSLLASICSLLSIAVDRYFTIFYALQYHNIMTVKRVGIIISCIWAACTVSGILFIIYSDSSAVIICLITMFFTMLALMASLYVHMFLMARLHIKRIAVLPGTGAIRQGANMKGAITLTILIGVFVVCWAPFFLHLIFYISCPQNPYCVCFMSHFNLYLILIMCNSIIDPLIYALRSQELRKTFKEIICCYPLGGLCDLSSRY
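Assay system: human MC4R-expressing U2OS cells; reagent: Melanotan II stimulation of cells; dosing: 6.5 µM single dose; timing: compound 30 min, challenge 1 h, detection 1 h; signal: TR-FRET cAMP assay; replicates: one well per compound, no replicates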
AI-2 QS mod: Vibrio harveyi AI-2 quorum sensing modulators, primary screen, JMH597 strain, luminescence/OD600 ratio; Vibrio harveyi JMH597 AI-2 luminescence/OD600 ratio, 9 h; hits give low values; strain lacks LuxN and CqsS sensors; 0 = neutral-control median; activity change, % at 7.5 µM; hit rate 0.4% among 300,000; AID 2094, 2009; in the data active = activity change below about -75%, passing the limit was not always enough; inconclusive = no clear call, values can overlap the other calls;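 also: luminescence divided by OD600 gain over 9 h not by final OD600 alone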
NTR1 agonist: agonists of human NTR1, primary screen, imaging, U2OS cells, beta-arrestin-GFP, high content. Neurotensin receptor type 1 (Homo sapiens), P30989. NTR1-U2OS beta-arrestin-GFP spot imaging, agonist mode. activation, % at 20 µM. hit rate 0.17% among 330,000;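 active = activation at or above 40% of the spot to cytoplasm intensity ratio, with at least 20 cells analyzed; inconclusive = wells under 20 cells, flagged as cytotoxic or low count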;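 also: 0% = DMSO without peptide and 100% = 100 nM NTR1 peptide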
MC4R ag barr: MC4R agonists recruiting beta-arrestin, primary screen, cell-based, luminescence, agonist arm of biased-ligand search | Melanocortin receptor 4 (Homo sapiens), P32245 | U2OS MC4R beta-arrestin complementation; percent of melanotan II response, DMSO zero | activation, % at 8.9 µM | hit rate 0.98% among 360,000 | AID 540308, 2011;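 active = activation above a per-plate cutoff, the mean activation of sample wells on that plate plus 3 SD, cut at about 8% in these data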
Numbers without * were called inactive. Sampled rows, rich in hits. Any-hit rate of the full collection: about 1.8%.

Cc1ccc(Oc2coc3cc(O)ccc3c2=O)cc1 was read as MC4R antag cAMP 0, AI-2 QS mod -94*, NTR1 agonist 0 and MC4R ag barr -1.
O=C(NNC(=S)NC(=O)c1ccco1)c1ccc(F)cc1 was read as MC4R antag cAMP 0, AI-2 QS mod -104*, NTR1 agonist -1 and MC4R ag barr -2.
CC(C)N(C(=O)COC(=O)c1ccc(Cl)nc1)C(C)C was read as MC4R antag cAMP -2, AI-2 QS mod -7, NTR1 agonist -1 and MC4R ag barr 1.
O=C(OCC(=O)N1CCCC1=O)c1ccc(Cl)cc1[N+](=O)[O-] was read as MC4R antag cAMP 6, AI-2 QS mod -81*, NTR1 agonist 0 and MC4R ag barr -1.
`COc1ccccc1C(=O)NC(=Nc1nc2ccccc2o1)NC(=O)c1ccccc1OC` gave MC4R antag cAMP 10, AI-2 QS mod 17, NTR1 agonist 40* and MC4R ag barr -2.
For COC(=O)c1ccc(NC(=O)CN(C)S(=O)(=O)c2ccc(OC)c(C)c2)cc1 the results were MC4R antag cAMP 0, AI-2 QS mod 25, NTR1 agonist 0 and MC4R ag barr 8.3*.
COc1ccc(CNC[C@@H](CCCCN(C)Cc2ccc(OC)cc2)N2C[C@H](c3ccccc3)N(CCc3ccc(Cl)c(Cl)c3)C(=O)C2=O)cc1 was read as MC4R antag cAMP 30*, AI-2 QS mod 21, NTR1 agonist 22 and MC4R ag barr 25*.
For Cc1cc(=O)oc2cc(OCC(=O)Nc3ccccc3C(=O)O)ccc12 the results were MC4R antag cAMP 25, AI-2 QS mod 22, NTR1 agonist -1 and MC4R ag barr 0.
O=S(=O)(NCCc1ccccc1)c1cnc(Cl)c(Br)c1 was read as MC4R antag cAMP 9, AI-2 QS mod 11, NTR1 agonist 7 and MC4R ag barr 0.
Screening O=C1NC(=O)c2cc(Br)cc3cccc1c23 returned MC4R antag cAMP -10, AI-2 QS mod 11, NTR1 agonist 0 and MC4R ag barr 8.9*.
Screening OCCN(CCO)c1ccc2ccccc2c1 returned MC4R antag cAMP 2, AI-2 QS mod 16, NTR1 agonist 0 and MC4R ag barr -2.
O=C(CCCN1C(=O)/C(=C/c2cccs2)SC1=S)NNC(=O)c1ccncc1 was read as MC4R antag cAMP 7, AI-2 QS mod -5, NTR1 agonist 4 and MC4R ag barr 1.
For O=C(/C=C/c1ccco1)NCc1ccc2c(c1)OCO2 the results were MC4R antag cAMP 13, AI-2 QS mod -77*, NTR1 agonist 0 and MC4R ag barr -4.
Cc1ccc(C(=O)O/N=C(\N)Cc2cccs2)c(Cl)c1 was read as MC4R antag cAMP 12, AI-2 QS mod -89*, NTR1 agonist 2 and MC4R ag barr 1.
`COc1ccc(OCc2cc(C(=O)N(Cc3nccn3C)C(C)C)no2)c2ccccc12` gave MC4R antag cAMP 1, AI-2 QS mod 9, NTR1 agonist -1 and MC4R ag barr -2.
N#Cc1ccc(/C=C/C(=O)c2ccccc2)cc1 was read as MC4R antag cAMP 19, AI-2 QS mod 19, NTR1 agonist 61* and MC4R ag barr -2.
For CCCCSCCCNC(=O)c1ccc(CS(=O)(=O)c2ccc(OC)cc2)o1 the results were MC4R antag cAMP 4, AI-2 QS mod -2, NTR1 agonist 1 and MC4R ag barr 0.
For O=C(CSc1nc2ccccc2c(=O)n1CCCO)Nc1ccc2c(c1)OCCO2 the results were MC4R antag cAMP 13, NTR1 agonist 0 and MC4R ag barr -1.
Screening COc1cc2c3nnc(-c4ccc(F)cc4)c-3cn(Cc3ccccc3F)c2cc1OC returned MC4R antag cAMP 2 and MC4R ag barr 12*.
`Cc1cc(NC(=O)COC(=O)c2c(C)noc2C)ccc1Br` gave MC4R antag cAMP 22, AI-2 QS mod -91*, NTR1 agonist 0 and MC4R ag barr 0.
For O=C(COC(=O)c1ccccc1)Nc1cc(S(=O)(=O)N2CCCCCC2)ccc1Cl the results were MC4R antag cAMP 7, NTR1 agonist 5 and MC4R ag barr 8.8*.
For O=C(O)c1ccc(N/N=C/c2cccc(F)c2)cc1 the results were MC4R antag cAMP 3, AI-2 QS mod -79*, NTR1 agonist 4 and MC4R ag barr 1.
